Data on 36 sequences can be found in the EternaBench riboswitch data.

For this series, the system named is MS2 coat protein. Nature of the series: apparent Kd, MS2 coat protein; higher = weaker binding; RNA-MaP array; FMN 200 µM where present. The method, boiled down:
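Designs were transcribed by stalled E. coli RNA polymerase on Illumina sequencing-chip clusters. They were titrated with SNAP-549-labelled MS2 coat protein from 0.7 or 1.5 nM, doubling to 3 µM, without and then with constant ligand. Buffer: 100 mM Tris-HCl pH 7.5, 80 mM KCl, 4 mM MgCl2, BSA, DTT, yeast tRNA, Tween-20. Green signal was normalised to red-channel RNA signal and control-cluster median Fmax. Apparent Kd is the median of filtered per-cluster binding-curve fits.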

Setting [1] is: designed as: OFF switch for flavin mononucleotide, no ligand.
The mark [2] stands for this setting: ligand present: flavin mononucleotide, designed as: OFF switch for flavin mononucleotide.
The mark [3] stands for this setting: designed as: ON switch for flavin mononucleotide, no ligand.
The mark [4] stands for this setting: ligand present: flavin mononucleotide, designed as: ON switch for flavin mononucleotide.

Regarding “AAUGAAACUUAGAAGGCCUACAUGAGGAUCACCCAUGUGGCUUUAAGUGUAGGAGGAUAUGAGGAUGCGGGUAGGAACCCACGC”, the apparent Kd – broadly, the concentration giving half-maximal binding under the conditions of the assay – was determined as 6.37 nM under setting [1] and 14.8 nM under setting [2].
For “UGGUACAUGGGAGGAUAUGGUGUAGACACAUGAGGAUCACCCAUGUCGAUGGAGACAUCGGAGAUCCAGAAGGCCCAUGUACCU”, the “apparent Kd” value reads like this: under setting [3], 503 nM; under setting [4], 24 nM.
On to “GCCAGCGCAUGAGGAUAUGCUCCCGUUUCGGGAGCAGAAGGCAUGUCAUAAGACAUGAGGAUCACCCAUGUAGUUAACAUGGCA”, for which the “apparent Kd” value was 311 nM under setting [3] and 23 nM under setting [4].
Regarding “GGCCCGCGCGUGAGGAUAUGCUGAUACUAGGAUCAGCAGAAGGCACAUGAGGAUCACCCAUGUCCAACUUGUCU”, the “apparent Kd” value under setting [1] was determined as 28.9 nM and the “apparent Kd” value under setting [2] is 36.4 nM.
In the case of “CCUACCAUCACAGGAUAUGCUAUCCUUUGGGUAGCAGAAGGGUGAUAACAUGAGGAUCACCCAUGUGGUAGGCCCGGUGACGGG”, the “apparent Kd” value under setting [3] turned out to be 768 nM and the “apparent Kd” value under setting [4] is 227 nM.
For “AAAAAACAUGAGGAUCACCCAUGUAAAAAAAUCGCAGGAUAUACGGUCGCGAAAGCGACCGUAGAAGGGCGAUCCU”, the “apparent Kd” value is, setting by setting: under setting [3], 251 nM; under setting [4], 94.8 nM.
As for “AAUAUAAAAGAGCUGGAUAAACUCACAUGAGGAUCACCCAUGUAGGAUAUCAGCACGAUAAGUGCUGAGAAGGACAACCAGCUC”, the “apparent Kd” value is, setting by setting: under setting [1], 14.8 nM; under setting [2], 15.3 nM.
For “GUUGUGUGAGGAUAUUCCUGGCCGUGUGGCCGGUUUGGGUGGCAGAAGGUACAUGAGGAUCACCCAUGUACGGG”, the “apparent Kd” value reads like this: under setting [1], 96.9 nM; under setting [2], 75.8 nM.
For “UGGUACAUGGGAGGAUAUCAUGUAGAUACAUGAGGAUCACCCAUGUCGAUGGAGACAUCGGAGAUUGAGAAGGCCCAUGUACCU”, the “apparent Kd” value is 778 nM under setting [3] and 32.9 nM under setting [4].
Consider “AAGAGCGAUUCUCCCUUCCUACAUGAGGAUCACCCAUGUACGAGAAGGCGCCGUGUAUACAACGGUGAGGAUAUCGUACGUUAC”, for which the “apparent Kd” value amounted to 5.46 nM under setting [1] and 10.7 nM under setting [2].
Turning to “AGGUAAGACUUAAUUGUGCUGGUGAGAAGGCUGCUGGUUGUGGUCUACAUGAGGAUCACCCAUGUUGAGGAUAUCAUCGGUAUC”, the “apparent Kd” value under setting [1] was determined as 711 nM and the “apparent Kd” value under setting [2] is 103 nM.
Regarding “CUUCUGUGAGGAUAUGUUAGCUCCCGGCAUGUCGCUGGGAGACAGAAGGCACAUGAGGAUCACCCAUGUGGGCG”, the “apparent Kd” value by setting is: under setting [1], 34 nM; under setting [2], 161 nM.
On the same counts, the results for “GAACGUGAUGUAAGGAUAUGUAGCCAUCGAGGCGUAUAGAAGGUACAUGAGGAUCACCCAUGUGAGCUCGUUAU” are 36.7 nM and 44.6 nM.
For the sequence “AGUGUCAUCGAGAAGGCCUCGACAUGAGGAUCACCCAUGUUGUAAUAUGGGAGGAUAUCGAUGAUACAGCUACGUUUCGUAGCA”, the “apparent Kd” value amounted to 40.3 nM under setting [3] and 13.4 nM under setting [4].
Turning to “UAUGUUUUAGGAUAUUGUACUGCUGACAUGAGGAUCACCCAUGUAUGCUAACUCGGUUGUCGAGAAGGAGAAUAUG”, the “apparent Kd” value runs as follows: under setting [1], 59.4 nM; under setting [2], 44.2 nM.
With “AGCAUGGUAGGAUAUACGGAGCAUUAGGGUUUGUUGUGUGGACAUGAGGAUCACCCAUGUAGAAGGGCCGUGCA”, the “apparent Kd” value was 47 nM under setting [1] and 64.2 nM under setting [2].
In the case of “GCAACGCCUGACAUGAGGAUCACCCAUGUUAGAUUGUUAUGUCAGGAUAUAGUCUAGAAACUAGACUAGAAGGGAUGUGUUGCU”, the “apparent Kd” value runs as follows: under setting [3], 703 nM; under setting [4], 131 nM.
Take “AUAUUUGUGUAGAAGGUACGUGAUUAGUCAUAGUAAGGAUAUACUGACAUGAGGAUCACCCAUGUAUAAAUAGUUAAAUGUUCU”: the “apparent Kd” value came to 14.4 nM under setting [3] and 8.52 nM under setting [4].
On the same counts, the results for “GUAUGAGCGAUAGGAUAUACUGAGAUUGAAUGGGUAGAAGGAUCUCUUGUGGGAAAGACAUGAGGAUCACCCAUGUCACGGGCC” are 122 nM and 130 nM.
For “UAUUAGUGAGGAUAUGAGUCGUAGAACAAUAGUACUACGUCUCAGAAGGUACAUGAGGAUCACCCAUGUUUCUC”, the “apparent Kd” value under setting [1] was determined as 20 nM and the “apparent Kd” value under setting [2] is 23.8 nM.
On to “UUUAUUUUGCAAGGAUAUGUUUAAUUUUAGUUUCCUUAAACAUGAGGAUCACCCAUGUUAUACUUACAGAAGGUGCAUAAUUUU”, for which the “apparent Kd” value runs as follows: under setting [1], 90.6 nM; under setting [2], 52.5 nM.
As to “ACGCGAUGGGAGAAGGUACUUUAAGAAUUUUACACAUGAGGAUCACCCAUGUAAGGAUAUCCCAUCGUUAAAUAUUAUACAGCA”, the “apparent Kd” value stood at 6.56 nM under setting [1] and 5.77 nM under setting [2].
On the same counts, the results for “AGUAACAGAGGAUAUACUGUUUUAUGUAUUUAUUAUUUUAAACAUGAGGAUCACCCAUGUAGAAGGCUGAAUGA” are 24.5 nM and 23.3 nM.
Regarding “UGAAUGGUGAUAGGAUAUACAUGAGGAAUCCUCGUAGAAGGAUCACGACAUGAGGAUCACCCAUGUAGCCGUCCGUAGACGGCC”, the “apparent Kd” value under setting [3] came out at 227 nM and the “apparent Kd” value under setting [4] came out at 470 nM.
With “UUACCUCAUGAGAAGGACAUGAGGAUCACCCAUGUAGGAUAUCGUGGAAGACAGGUAUUGAAUCUUCGGAUUCAAUACCUGUCU”, the “apparent Kd” value reads like this: under setting [3], 331 nM; under setting [4], 17.1 nM.
On to “UUCCUACAUGAGGAUCACCCAUGUCAGGAUAUCUCCUCACCGCGAAUGGGCAGUGAAUAGAGAAGGGACAGGAA”, for which the “apparent Kd” value worked out at 11.9 nM under setting [1] and 15.9 nM under setting [2].
On to “UCGCUGCGAGGAUAUACGUGCGCGCGCUUUCGUUUGCGCGUACAUGAGGAUCACCCAUGUAGAAGGCGCGCUGC”, for which the “apparent Kd” value reads like this: under setting [1], 16.2 nM; under setting [2], 15.8 nM.
On the same counts, the results for “UUGGUAUUCGUAGGAUAUCUGUCGCCACCGUGUGGAGAAGGACGAACAUGAGGAUCACCCAUGUAUCAUGGUGUGGGCGUUGUU” are 85.8 nM and 89.9 nM.
Regarding “GCACGGUAUGUAGGAUAUGCAUAGCAUUGCUAUGCAGAAGGACAUGAGGAUCACCCAUGUAUGUAUUCCAUAUAUUUCCCGUGC”, the “apparent Kd” value under setting [1] is 5.55 nM and the “apparent Kd” value under setting [2] was found to be 5.87 nM.
“GAACCUAAGUUAGGAUAUGUCUAAGAAAGCUGACAUGAGGAUCACCCAUGUGAAUGCAAAGAAUGGCAGAAGGGAUAUGGGUGG”: the “apparent Kd” value by setting is: under setting [3], 73 nM; under setting [4], 76.8 nM.
On the same counts, the results for “CCUAAGGAGGUAGGAUAUUGUGUGGUGGCCGGGCUCCCACGGCGAGCGGCACAAGAAGGAUCCCUACAUGAGGAUCACCCAUGU” are 25.5 nM and 20.3 nM.
Consider “UAGUUGCUAGGAUAUACUUGGGCAACUACUGAACCUAUAUAACAUGAGGAUCACCCAUGUAGAAGGAGCAUAUA”, for which the “apparent Kd” value is 23.1 nM under setting [1] and 19.1 nM under setting [2].
For the sequence “UGUAUGGACAGAGGAUAUACGGCUAGGAGAUACUAGCCACUAUUCCUCACAUGAGGAUCACCCAUGUAGAAGGCUGUCCAUACU”, the “apparent Kd” value is, setting by setting: under setting [1], 17.2 nM; under setting [2], 120 nM.
Regarding “UGUCAAAAUGAAGGAUAUCUAAGCAUAAACCAUAGAGAAGGUCAAUAGUACAUGAGGAUCACCCAUGUUAGAAUAGAUGGGUUA”, the “apparent Kd” value by setting is: under setting [1], 99.9 nM; under setting [2], 155 nM.
As to “AAAAAGGGAGGAUAUACAUGAGGAUCACCCAUGUAUCAGACGAAAAAGAGUCUGAAGUGUAGAAGGCCCAAAAA”, the “apparent Kd” value stood at 18.3 nM under setting [1] and 27.4 nM under setting [2].
For the sequence “GUAGCAAUCGGAGGAUAUUCAUUAAACAUGAGGAUCACCCAUGUAAAUUUGGGAGAAGGCCGAUUGCUACAAGAGCGAAAGCUC”, the “apparent Kd” value reads like this: under setting [3], 22.9 nM; under setting [4], 6.1 nM.
